Assay results published in ChEMBL document CHEMBL3244285, “Hypotensive phospholipids. Some stable analogues of Darmstoff” (J Med Chem, 1978).
Active and inactive are the calls of the source. The calls are words filed in the database; no cut-off is given here.

Experiments:
Rattus norvegicus [1] = test: Toxicity in awake normotensive rat assessed as heart rate at 1 mg/100 g, iv measured within 2 mins (reference value: 430 +/- 50/min); type: organism-based; conditions: in vivo
Rattus norvegicus [2] = test: Toxicity in awake normotensive rat assessed as heart rate at 2 mg/100 g, iv measured within 2 mins (reference value: 420/min); type: organism-based; conditions: in vivo
Rattus norvegicus [3] = test: Toxicity in awake normotensive rat assessed as cardiac arrest at 4 mg/100 g, iv measured within 2 mins; type: organism-based; conditions: in vivo
Rattus norvegicus [4] = test: Hypotensive activity in awake normotensive rat assessed as mean blood pressure at 1 mg/100 g, iv measured within 2 mins (reference value: 125 +/- 16 mmHg); type: functional
Rattus norvegicus [5] = test: Hypotensive activity in awake normotensive rat assessed as mean blood pressure at 2 mg/100 g, iv measured within 2 mins (reference value: 125 mmHg); type: functional
Rattus norvegicus [6] = test: Toxicity in awake normotensive rat assessed as decrease in heart rate at 1 mg/100 g, iv measured for 10 mins; type: organism-based; conditions: in vivo
Summary of the method: (§1)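 Chronically catheterized, unrestrained normotensive rats received iv drug in 0.9% NaCl through the venous catheter. Heart rate was followed continuously on chart records from the arterial strain-gauge trace, from the moment of injection for at least 10 min.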

Rattus norvegicus [7] = test: Toxicity in awake normotensive rat assessed as decrease in heart rate at 2 mg/100 g, iv measured for 10 mins; type: organism-based; conditions: in vivo; summary of the method: as §1
Rattus norvegicus [8] = test: Toxicity in awake normotensive rat assessed as decrease in heart rate at 1 mg/100 g, iv measured within 2 mins in presence of beta-adrenergic inhibitor propranolol; type: organism-based; conditions: in vivo
Rattus norvegicus [9] = test: Toxicity in awake normotensive rat assessed as decrease in heart rate at 2 mg/100 g, iv measured within 2 mins in presence of beta-adrenergic inhibitor propranolol; type: organism-based; conditions: in vivo
Rattus norvegicus [10] = test: Hypotensive activity in awake normotensive rat assessed as decrease in mean blood pressure at 1 mg/100 g, iv measured within 2 mins in presence of beta-adrenergic inhibitor propranolol; type: functional, organism-based
Rattus norvegicus [11] = test: Hypotensive activity in awake normotensive rat assessed as decrease in mean blood pressure at 2 mg/100 g, iv measured within 2 mins in presence of beta-adrenergic inhibitor propranolol; type: functional, organism-based
Rattus norvegicus [12] = species: Rattus norvegicus; test: Hypotensive activity in spontaneous hypertensive rat model measured after 48 hrs; type: functional, organism-based
Rattus norvegicus [13] = species: Rattus norvegicus; test: Toxicity in spontaneous hypertensive rat model assessed as bradycardia measured after 48 hrs; type: organism-based; conditions: in vivo
[14] = Stability of the compound in 0.9% sodium chloride solution at 5 degC measured within 1 hr; type: physicochemical
Summary of the method: (§2)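 Solution stability was tested by storing drug solutions in 0.9% NaCl at 5 °C. At the stated storage times the stored solutions were given iv to catheterized, unrestrained normotensive rats, and blood pressure and heart-rate responses were re-measured by arterial strain gauge.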

Rattus norvegicus [15] = test: Toxicity in awake normotensive rat assessed as heart rate at 1 mg/100 g, iv measured within 2 mins (reference value: 430 +/- 40/min); type: organism-based; conditions: in vivo
Rattus norvegicus [16] = test: Hypotensive activity in awake normotensive rat assessed as mean blood pressure at 1 mg/100 g, iv measured within 2 mins (reference value: 115 +/- 17 mmHg); type: functional
[17] = Stability of the compound in 0.9% sodium chloride solution at 5 degC measured after 24 hrs; type: physicochemical; summary of the method: as §2
Rattus norvegicus [18] = test: Toxicity in awake normotensive rat assessed as heart rate at 1 mg/100 g, iv measured within 2 mins (reference value: 450 +/- 57/min); type: organism-based; conditions: in vivo
Rattus norvegicus [19] = test: Hypotensive activity in awake normotensive rat assessed as mean blood pressure at 1 mg/100 g, iv measured within 2 mins (reference value: 130 +/- 6.9 mmHg); type: functional
[20] = Stability of the compound in 0.9% sodium chloride solution at 5 degC measured after 72 hrs; type: physicochemical; summary of the method: as §2

Stability [14]	Stability [17]	Stability [20]	Structure (SMILES)	heart rate (Rattus norvegicus [1])	heart rate (Rattus norvegicus [2])	Activity (Rattus norvegicus [3])	Activity (Rattus norvegicus [4])	Activity (Rattus norvegicus [5])	Activity (Rattus norvegicus [6])	Activity (Rattus norvegicus [7])	Activity (Rattus norvegicus [8])	Activity (Rattus norvegicus [9])	Activity (Rattus norvegicus [10])	Activity (Rattus norvegicus [11])	Activity (Rattus norvegicus [12])	Activity (Rattus norvegicus [13])	heart rate (Rattus norvegicus [15])	Activity (Rattus norvegicus [16])	heart rate (Rattus norvegicus [18])	Activity (Rattus norvegicus [19])
Unstable	–	–	CCCCCCCCCCCCCCCC1OCC(COP(=O)([O-])O)O1.[Na+] (stereo unspecified)	310 beats/min	250 beats/min	Toxic	100 mmHg	100 mmHg	Toxic	Toxic	Toxic	Toxic	Active	Active	Active	Toxic	–	–	–	–
–	Stable	–	CCCCCCCCCCCCCCCC1CCC(COP(=O)([O-])O)O1.[Na+] (stereo unspecified)	–	–	–	–	–	Toxic	–	Toxic	–	Active	–	–	–	350 beats/min	100 mmHg	–	–
–	–	Stable	CCCCCCCCCCCCCCCC1CCC(COP(=O)([O-])O)C1.[Na+] (stereo unspecified)	–	–	–	–	–	Toxic	–	Toxic	–	Active	–	–	–	–	–	375 beats/min	120 mmHg
